{"source": "ChEMBL document CHEMBL1629547", "about": "“Zidovudine impairs adipogenic differentiation through inhibition of clonal expansion” (Antimicrob Agents Chemother, 2008)", "key": {"Mus musculus [1]": {"species": "Mus musculus", "assay": "Antiproliferative activity against mouse 3T3-F442A cells assessed as [3H]thymidine incorporation", "format": "functional, cell-based"}, "Homo sapiens": {"system": "Homo sapiens", "assay": "Antiproliferative activity against human subcutaneous preadipocyte assessed as [3H]thymidine incorporation at 6 uM", "format": "functional", "in_short": "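Primary human subcutaneous preadipocytes (collagenase-digested abdominal fat, kept in DMEM-Ham's F-12 1:1 with 10% FBS and 172 µM ascorbate 2-phosphate) were given drug or vehicle for 24 h. [3H]thymidine was then added for a further 24 h, and cells were filter-harvested and counted by beta counter (cpm). There were 4 to 16 replicates per experiment, in at least 3 independent experiments.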"}, "Mus musculus [2]": {"species": "Mus musculus", "assay": "Induction of preadipocyte differentiation in mouse 3T3-F442A cells assessed as triglyceride accumulation at 6 uM after 9 days by oil red O staining relative to control", "format": "functional, cell-based", "in_short": "(§1)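 Drug was present while 3T3-F442A cells differentiated. On day 9 cells were fixed in 10% formalin and stained with 0.0021% (wt/vol) Oil red O in 60% isopropanol. Cells were dried, dye extracted with 100% isopropanol, and fluorescence read at 495 nm. Data are from three independent experiments, Mann-Whitney U test versus control.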"}, "Mus musculus [3]": {"species": "Mus musculus", "assay": "Induction of preadipocyte differentiation in mouse 3T3-F442A cells assessed as triglyceride accumulation at 3 uM after 9 days by oil red O staining relative to control", "format": "functional, cell-based", "in_short": "as §1"}, "Mus musculus [4]": {"species": "Mus musculus", "assay": "Induction of preadipocyte differentiation in mouse 3T3-F442A cells assessed as triglyceride accumulation at 0.1 uM after 9 days by oil red O staining relative to control", "format": "functional, cell-based", "in_short": "as §1"}, "Mus musculus [5]": {"species": "Mus musculus", "assay": "Induction of preadipocyte differentiation in mouse 3T3-F442A cells assessed as adiponectin mRNA expression on day 9 by RT-PCR analysis", "format": "functional, cell-based", "in_short": "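3T3-F442A preadipocytes were exposed to drug or vehicle from day −7, induced on day 0 and differentiated to day +9, when RNA was taken. Adiponectin mRNA was measured by real-time RT-PCR (42 cycles, 94/55/72°C) against transferrin receptor as calibrator. RNA and cDNA were pooled; there were three independent experiments with triplicate PCR each.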"}, "[6]": {"assay": "Antiproliferative activity against mouse 3T3-F442A cells assessed as [3H]thymidine incorporation at 1 uM", "format": "functional"}, "[7]": {"assay": "Antiproliferative activity against mouse 3T3-F442A cells assessed as [3H]thymidine incorporation at 3 uM", "format": "functional"}, "[8]": {"assay": "Antiproliferative activity against mouse 3T3-F442A cells assessed as [3H]thymidine incorporation at 6 uM", "format": "functional"}, "[9]": {"assay": "Antiproliferative activity against mouse 3T3-F442A cells assessed as [3H]thymidine incorporation at 180 uM", "format": "functional"}, "Mus musculus [10]": {"species": "Mus musculus", "assay": "Antiproliferative activity against mouse 3T3-F442A cells assessed as [3H]thymidine incorporation at 0.1 uM", "format": "functional, cell-based"}, "Mus musculus [11]": {"species": "Mus musculus", "assay": "Induction of adipocyte differentiation in mouse 3T3-F442A cells assessed as triglyceride accumulation at 6 uM on day 9 by oil red O staining relative to control", "format": "functional, cell-based", "in_short": "(§2)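 Drug was added to 3T3-F442A cells only after clonal expansion was complete. On day 9 cells were fixed in formalin and stained with 0.0021% Oil red O in 60% isopropanol. Dye was extracted with 100% isopropanol and fluorescence read at 495 nm. Data are from four independent experiments, ANOVA with Bonferroni versus control.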"}, "Mus musculus [12]": {"species": "Mus musculus", "assay": "Induction of adipocyte differentiation in mouse 3T3-F442A cells assessed as triglyceride accumulation at 1 uM on day 9 by oil red O staining relative to control", "format": "functional, cell-based", "in_short": "as §2"}, "Mus musculus [13]": {"species": "Mus musculus", "assay": "Induction of adipocyte differentiation in mouse 3T3-F442A cells assessed as PPARgamma mRNA expression on day 6 by RT-PCR analysis", "format": "functional, cell-based"}, "Mus musculus [14]": {"species": "Mus musculus", "assay": "Induction of adipocyte differentiation in mouse 3T3-F442A cells assessed as C/EBPalpha mRNA expression on day 6 by RT-PCR analysis", "format": "functional, cell-based"}, "Mus musculus [15]": {"species": "Mus musculus", "assay": "Antiproliferative activity against mouse 3T3-F442A cells assessed as mtDNA depletion", "format": "functional, cell-based"}, "[16]": {"assay": "Cytotoxicity against mouse 3T3-F442A cells at 1 uM after 8 days by trypan blue staining"}, "[17]": {"assay": "Cytotoxicity against mouse 3T3-F442A cells at 6 uM after 8 days by trypan blue staining"}, "3T3-F442A (Mus musculus) [18]": {"system": "3T3-F442A (Mus musculus)", "assay": "Induction of preadipocyte differentiation in mouse 3T3-F442A cells assessed as PPARgamma mRNA expression on day 4 by RT-PCR analysis"}, "3T3-F442A [19]": {"system": "3T3-F442A", "assay": "Induction of preadipocyte differentiation in mouse 3T3-F442A cells assessed as PPARgamma mRNA expression on day 4 by RT-PCR analysis"}, "3T3-F442A (Mus musculus) [20]": {"system": "3T3-F442A (Mus musculus)", "assay": "Induction of preadipocyte differentiation in mouse 3T3-F442A cells assessed as C/EBPalpha mRNA expression on day 6 by RT-PCR analysis"}, "3T3-F442A [21]": {"system": "3T3-F442A", "assay": "Induction of preadipocyte differentiation in mouse 3T3-F442A cells assessed as C/EBPalpha mRNA expression on day 6 by RT-PCR analysis"}}, "note": "Active and inactive are the calls of the source. The calls are words filed in the database; no cut-off is given here.", "data": [{"smiles": "Cc1cn([C@H]2C[C@H](N=[N+]=[N-])[C@@H](CO)O2)c(=O)[nH]c1=O", "note": "[ZIDOVUDINE]", "values": [{"measurement": "Activity", "setting": "Mus musculus [1]", "result": "Active"}, {"measurement": "Activity", "setting": "Homo sapiens", "result": "Active"}, {"measurement": "Activity", "setting": "Mus musculus [2]", "result": "Active"}, {"measurement": "Activity", "setting": "Mus musculus [3]", "result": "inactive"}, {"measurement": "Activity", "setting": "Mus musculus [4]", "result": "inactive"}, {"measurement": "Activity", "setting": "Mus musculus [5]", "result": "Active"}, {"measurement": "Activity", "setting": "[6]", "result": 30, "unit": "%"}, {"measurement": "Activity", "setting": "[7]", "result": 30, "unit": "%"}, {"measurement": "Activity", "setting": "[8]", "result": 30, "unit": "%"}, {"measurement": "Activity", "setting": "[9]", "result": 30, "unit": "%"}, {"measurement": "Activity", "setting": "Mus musculus [10]", "result": "inactive"}, {"measurement": "Activity", "setting": "Mus musculus [11]", "result": "inactive"}, {"measurement": "Activity", "setting": "Mus musculus [12]", "result": "inactive"}, {"measurement": "Activity", "setting": "Mus musculus [13]", "result": "inactive"}, {"measurement": "Activity", "setting": "Mus musculus [14]", "result": "inactive"}, {"measurement": "Activity", "setting": "Mus musculus [15]", "result": "inactive"}, {"measurement": "Activity", "setting": "[16]", "result": "Non-toxic"}, {"measurement": "Activity", "setting": "[17]", "result": "Non-toxic"}, {"measurement": "Activity", "setting": "3T3-F442A (Mus musculus) [18]", "result": "Active"}, {"measurement": "Activity", "setting": "3T3-F442A [19]", "result": "Active"}, {"measurement": "Activity", "setting": "3T3-F442A (Mus musculus) [20]", "result": "Active"}, {"measurement": "Activity", "setting": "3T3-F442A [21]", "result": "Active"}]}]}
